Measurements published in ChEMBL document CHEMBL2331506, “Design, synthesis, antiviral and cytostatic evaluation of novel isoxazolidine nucleotide analogues with a carbamoyl linker” (Bioorg Med Chem, 2013).
Activity calls are given as the source filed them. No rule for the calls is given here.

Columns and labels:
MDCK = assay: Cytotoxicity against dog MDCK cells assessed as alteration of cell morphology up to 100 uM by microscopic analysis; type: cell-based, Canis lupus familiaris
Procedure, shortened: (§1)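 Uninfected host-cell cultures were exposed to compound and examined by microscopy. Cytotoxicity was expressed as the minimum cytotoxic concentration (MCC) causing a microscopically detectable alteration of normal cell morphology.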

[1] = tested on: Respiratory syncytial virus; assay: Antiviral activity against Respiratory syncytial virus long infected in human HeLa cells assessed as reduction of virus-induced cytopathogenicity at 250 uM; type: functional, organism-based
Procedure, shortened: (§2)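 Confluent monolayers (HEL fibroblasts, Vero, or HeLa cells as listed) were infected with 100 CCID50 of virus in the presence of varying compound concentrations. Virus-induced cytopathicity or plaque formation was scored once cytopathicity was complete in untreated infected controls. EC50 was taken as the concentration reducing cytopathogenicity or plaque formation by 50%.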

Felid alphaherpesvirus 1 = assay: Antiviral activity against Feline herpes virus infected in cat CRFK cells assessed as reduction of virus-induced cytopathogenicity at 250 uM; type: functional, organism-based
HeLa = assay: Cytotoxicity against human HeLa cells assessed as alteration of cell morphology up to 100 uM by microscopic analysis; type: cell-based; procedure, shortened: as §1
Human respirovirus 3 = assay: Antiviral activity against Parainfluenza virus 3 infected in african green monkey Vero cells assessed as reduction of virus-induced cytopathogenicity at 250 uM; type: functional, organism-based; procedure, shortened: as §2
Influenza A virus [2] = assay: Antiviral activity against Influenza A virus H3N2 infected in dog MDCK cells assessed as reduction of virus-induced cytopathogenicity at 250 uM; type: functional, organism-based
Procedure, shortened: (§3)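 Confluent cell monolayers were infected with 100 CCID50 of virus while exposed to varying compound concentrations. Cytopathicity was scored once it was complete in untreated infected controls. EC50 was taken as the concentration that reduced virus-induced cytopathogenicity by 50%.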

Human alphaherpesvirus 1 [3] = assay: Antiviral activity against thymidine kinase-deficient, ACV-resistant Herpes simplex virus 1 KOS infected in human HEL cells assessed as reduction of virus-induced cytopathogenicity at 250 uM; type: functional, organism-based; procedure, shortened: as §3
Human alphaherpesvirus 1 [4] = assay: Antiviral activity against Herpes simplex virus 1 KOS infected in human HEL cells assessed as reduction of virus-induced cytopathogenicity at 250 uM; type: functional, organism-based; procedure, shortened: as §2
Influenza B virus = assay: Antiviral activity against Influenza B virus infected in dog MDCK cells assessed as reduction of virus-induced cytopathogenicity at 250 uM; type: functional, organism-based; procedure, shortened: as §3
Feline coronavirus = assay: Antiviral activity against Feline coronavirus infected in cat CRFK cells assessed as reduction of virus-induced cytopathogenicity at 250 uM; type: functional, organism-based
Vero = assay: Cytotoxicity against african green monkey Vero cells assessed as alteration of cell morphology up to 100 uM by microscopic analysis; type: cell-based; conditions: chlorocebus sabaeus; procedure, shortened: as §1
Punta Toro virus = assay: Antiviral activity against Punta Toro virus infected in african green monkey Vero cells assessed as reduction of virus-induced cytopathogenicity at 250 uM; type: functional, organism-based; procedure, shortened: as §2
[5] = tested on: Human immunodeficiency virus 1; assay: Antiviral activity against Human immunodeficiency virus 1 3B infected in human CEM cells assessed as reduction of virus-induced giant cell formation at 250 uM after 4 to 5 days; type: functional, organism-based; conditions: CCRF-CEM
Procedure, shortened: (§4)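 CEM cells at 3 × 10^5 cells/mL were infected with HIV at 100 CCID50 per mL in the presence of compound dilutions. They were held 4–5 days at 37 °C in humidified CO2. Syncytium (giant cell) formation was scored microscopically, and EC50 was taken as the concentration inhibiting giant cell formation by 50%.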

Coxsackievirus B4 = assay: Antiviral activity against Coxsackievirus B4 infected in african green monkey Vero cells assessed as reduction of virus-induced cytopathogenicity at 250 uM; type: functional, organism-based; procedure, shortened: as §2
Human alphaherpesvirus 2 = assay: Antiviral activity against Herpes simplex virus 2 G infected in human HEL cells assessed as reduction of virus-induced cytopathogenicity at 250 uM; type: functional, organism-based; conditions: strain G; procedure, shortened: as §2
Sindbis virus = assay: Antiviral activity against Sindbis virus infected in african green monkey Vero cells assessed as reduction of virus-induced cytopathogenicity at 250 uM; type: functional, organism-based; procedure, shortened: as §2
[6] = tested on: Mammalian orthoreovirus 1; assay: Antiviral activity against Reovirus 1 infected in african green monkey Vero cells assessed as reduction of virus-induced cytopathogenicity at 250 uM; type: functional, organism-based; procedure, shortened: as §2
HEL = assay: Cytotoxicity against human HEL cells assessed as alteration of cell morphology up to 100 uM by microscopic analysis; type: cell-based; procedure, shortened: as §1
[7] = tested on: Human immunodeficiency virus 2; assay: Antiviral activity against Human immunodeficiency virus 2 ROD infected in human CEM cells assessed as reduction of virus-induced giant cell formation at 250 uM after 4 to 5 days; type: functional, organism-based; conditions: CCRF-CEM; procedure, shortened: as §4
[8] = tested on: Vesicular stomatitis virus; assay: Antiviral activity against Vesicular stomatitis virus infected in human HeLa cells assessed as reduction of virus-induced cytopathogenicity at 250 uM; type: functional, organism-based; procedure, shortened: as §3
Influenza A virus [9] = assay: Antiviral activity against Influenza A virus H1N1 infected in dog MDCK cells assessed as reduction of virus-induced cytopathogenicity at 250 uM; type: functional, organism-based; procedure, shortened: as §3
[10] = Cytotoxicity against cat CRFK cells assessed as alteration of cell morphology up to 100 uM by microscopic analysis; type: cell-based, Felis catus; procedure, shortened: as §1
[11] = tested on: Vesicular stomatitis virus; assay: Antiviral activity against Vesicular stomatitis virus infected in human HEL cells assessed as reduction of virus-induced cytopathogenicity at 250 uM; type: functional, organism-based; procedure, shortened: as §3

Structure (SMILES)	Activity (MDCK)	inhibition [1]	inhibition (Felid alphaherpesvirus 1)	Activity (HeLa)	inhibition (Human respirovirus 3)	inhibition (Influenza A virus [2])	inhibition (Human alphaherpesvirus 1 [3])	inhibition (Human alphaherpesvirus 1 [4])	inhibition (Influenza B virus)	inhibition (Feline coronavirus)	Activity (Vero)	inhibition (Punta Toro virus)	inhibition [5]	inhibition (Coxsackievirus B4)	inhibition (Human alphaherpesvirus 2)	inhibition (Sindbis virus)	inhibition [6]	Activity (HEL)	inhibition [7]	inhibition [8]	further results
CCOP(=O)(OCC)[C@H]1C[C@H](C(=O)Nc2ccc(C#N)cc2)ON1C (racemic)	Non-toxic	inactive	inactive	Non-toxic	inactive	inactive	inactive	inactive	inactive	inactive	Non-toxic	inactive	inactive	inactive	inactive	inactive	inactive	Non-toxic	inactive	inactive	inhibition (Influenza A virus [9]): inactive; Activity [10]: Non-toxic; inhibition [11]: inactive
CCOc1ccc(NC(=O)[C@H]2C[C@@H](P(=O)(OCC)OCC)N(C)O2)cc1 (racemic)	Non-toxic	inactive	inactive	Non-toxic	inactive	inactive	inactive	inactive	inactive	inactive	Non-toxic	inactive	inactive	inactive	inactive	inactive	inactive	Non-toxic	inactive	inactive	inhibition (Influenza A virus [9]): inactive; Activity [10]: Non-toxic; inhibition [11]: inactive
CCOP(=O)(OCC)[C@H]1C[C@H](C(=O)Nc2ccc([N+](=O)[O-])cc2)ON1C (mixture of isomers)	Non-toxic	inactive	inactive	Non-toxic	inactive	inactive	inactive	inactive	inactive	inactive	Non-toxic	inactive	inactive	inactive	inactive	inactive	inactive	Non-toxic	inactive	inactive	inhibition (Influenza A virus [9]): inactive; Activity [10]: Non-toxic; inhibition [11]: inactive
CCOP(=O)(OCC)[C@@H]1C[C@H](C(=O)Nc2cccc(Cl)c2)ON1C (mixture of isomers)	Non-toxic	inactive	inactive	Non-toxic	inactive	inactive	inactive	inactive	inactive	inactive	Non-toxic	inactive	inactive	inactive	inactive	inactive	inactive	Non-toxic	inactive	inactive	inhibition (Influenza A virus [9]): inactive; Activity [10]: Non-toxic; inhibition [11]: inactive
CCOP(=O)(OCC)[C@@H]1C[C@H](C(=O)Nc2cccc(C)c2)ON1C (mixture of isomers)	Non-toxic	inactive	inactive	Non-toxic	inactive	inactive	inactive	inactive	inactive	inactive	Non-toxic	inactive	inactive	inactive	inactive	inactive	inactive	Non-toxic	inactive	inactive	inhibition (Influenza A virus [9]): inactive; Activity [10]: Non-toxic; inhibition [11]: inactive
CCOP(=O)(OCC)[C@@H]1C[C@H](C(=O)Nc2cccc(C#N)c2)ON1C (racemic)	Non-toxic	inactive	inactive	Non-toxic	inactive	inactive	inactive	inactive	inactive	inactive	Non-toxic	inactive	inactive	inactive	inactive	inactive	inactive	Non-toxic	inactive	inactive	inhibition (Influenza A virus [9]): inactive; Activity [10]: Non-toxic; inhibition [11]: inactive
CCOP(=O)(OCC)[C@H]1C[C@H](C(=O)Nc2cc(OC)cc(OC)c2)ON1C (mixture of isomers)	Non-toxic	inactive	inactive	Non-toxic	inactive	inactive	inactive	inactive	inactive	inactive	Non-toxic	inactive	inactive	inactive	inactive	inactive	inactive	Non-toxic	inactive	inactive	inhibition (Influenza A virus [9]): inactive; Activity [10]: Non-toxic; inhibition [11]: inactive
CCOP(=O)(OCC)[C@H]1C[C@H](C(=O)Nc2ccc(F)cc2F)ON1C (mixture of isomers)	Non-toxic	inactive	inactive	Non-toxic	inactive	inactive	inactive	inactive	inactive	inactive	Non-toxic	inactive	inactive	inactive	inactive	inactive	inactive	Non-toxic	inactive	inactive	inhibition (Influenza A virus [9]): inactive; Activity [10]: Non-toxic; inhibition [11]: inactive
